Measurements from ChEMBL document CHEMBL1153437, “Inhibition of monoamine oxidase B by N-methyl-2-phenylmaleimides” (Bioorg Med Chem, 2009).
Activity calls are given as the source filed them. The rule behind the calls is not given here.

Key:
[1] = Stability in pH 7.4 sodium phosphate buffer assessed as hydrolysis at 100 uM after 30 mins; type: physicochemical; details: read-out: Activity
How it was run: (§1)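 Compound (100 µM, or 10 µM where stated) in 100 mM sodium phosphate buffer, pH 6.4–8.0, with 4% DMSO, held at 37 °C in quartz cuvettes. UV–vis spectra (230–500 nm) recorded at intervals. Remaining compound was calculated from the loss of absorbance at its longest-wavelength maximum (337–354 nm) using its molar absorptivity; hydrolysis is expressed as percent.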

[2] = Inhibition of MAO-B in baboon liver microsome assessed as MMDP+ formation; type: microsomes, Papio hamadryas
How it was run: (§2)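 Baboon liver mitochondrial fraction (0.15 mg protein/mL) as MAO-B source; substrate MMTP 30–120 µM with varied inhibitor concentrations, 4% DMSO cosolvent. Incubation at 37 °C for 10 min, stopped with perchloric acid, centrifuged; MMDP⁺ read at 420 nm (ε 25,000 M⁻¹). Ki from the x-intercept of a replot of Lineweaver–Burk slopes versus inhibitor concentration; single determination, replot R² ≥0.99.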

Papio hamadryas [3] = species: Papio hamadryas; assay: Competitive inhibition of MAO-B in baboon liver microsome by Lineweaver-Burke plot; type: microsomes; how it was run: as §2
Papio hamadryas [4] = species: Papio hamadryas; assay: Inhibition of MAO-B in baboon liver microsome assessed as MMDP+ formation at 13 uM after 30 mins relative to control; values are per cent of control
Papio hamadryas [5] = species: Papio hamadryas; assay: Inhibition of MAO-B in baboon liver microsome assessed as MMDP+ formation at 13 uM after 180 mins relative to control; values are per cent of control
Papio hamadryas [6] = species: Papio hamadryas; assay: Inhibition of MAO-B in baboon liver microsome assessed as MMDP+ formation at 13 uM after 240 mins relative to control; values are per cent of control
Papio hamadryas [7] = species: Papio hamadryas; assay: Inhibition of MAO-B in baboon liver microsome assessed as MMDP+ formation at 13 uM after 120 mins relative to control; values are per cent of control
Papio hamadryas [8] = species: Papio hamadryas; assay: Inhibition of MAO-B in baboon liver microsome assessed as MMDP+ formation at 13 uM after 60 mins relative to control; values are per cent of control
[9] = Stability in pH 7 sodium phosphate buffer assessed as hydrolysis at 100 uM at 360 mins; type: physicochemical; details: read-out: Activity; how it was run: as §1
[10] = Stability in pH 8 sodium phosphate buffer assessed as hydrolysis at 100 uM at 360 mins; type: physicochemical; details: read-out: Activity; how it was run: as §1
Papio hamadryas [11] = species: Papio hamadryas; assay: Inhibition of MAO-B in baboon liver microsome assessed as MMDP+ formation at 14 uM up to 60 mins; type: microsomes
How it was run: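 Baboon liver mitochondria (0.3 mg protein/mL) preincubated with inhibitor (14 µM) in 100 mM sodium phosphate pH 7.4 at 37 °C for 0, 15, 30 or 60 min. Then diluted to 0.15 mg protein/mL (inhibitor 7 µM final) with MMTP 90 µM and incubated 15 min at 37 °C. Perchloric acid stop, MMDP⁺ read at 420 nm; triplicate, mean ± SEM.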

[12] = Stability in pH 7.4 sodium phosphate buffer assessed as hydrolysis at 10 uM after 30 mins; type: physicochemical; details: read-out: Activity; how it was run: as §1
[13] = Stability in pH 6.4 to 8 phosphate buffer at 100 uM; type: physicochemical; details: pH 6.4, 100 µM; how it was run: as §1
[14] = Stability in pH 7.4 sodium phosphate buffer assessed as hydrolysis at 100 uM at 360 mins; type: physicochemical; details: read-out: Activity; how it was run: as §1
[15] = Stability in pH 6.4 to 8 phosphate buffer at 100 uM up to 360 mins; type: physicochemical; details: pH 6.4, 6 h; how it was run: as §1
[16] = molecular target: T1, Amine oxidase [flavin-containing] B (Homo sapiens, UniProt P27338); assay: Inactivation of human […] assessed as half time at 0.8 mM; details: 800 µM
T1 sequence (P27338 whole entry): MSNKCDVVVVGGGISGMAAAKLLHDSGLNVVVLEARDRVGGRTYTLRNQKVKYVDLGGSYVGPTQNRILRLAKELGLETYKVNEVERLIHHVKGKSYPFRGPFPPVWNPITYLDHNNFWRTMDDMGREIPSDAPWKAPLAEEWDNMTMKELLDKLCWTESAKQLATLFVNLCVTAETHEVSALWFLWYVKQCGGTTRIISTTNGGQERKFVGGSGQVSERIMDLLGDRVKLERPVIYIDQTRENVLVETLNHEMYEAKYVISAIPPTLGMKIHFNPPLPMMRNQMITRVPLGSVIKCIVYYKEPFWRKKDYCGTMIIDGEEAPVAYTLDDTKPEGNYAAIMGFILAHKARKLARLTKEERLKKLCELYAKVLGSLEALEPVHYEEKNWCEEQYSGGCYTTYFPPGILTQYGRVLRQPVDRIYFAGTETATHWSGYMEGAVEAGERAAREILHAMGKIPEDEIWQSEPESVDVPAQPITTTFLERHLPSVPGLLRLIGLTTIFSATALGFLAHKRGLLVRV

| Compound | degraded at 0.5 h, 100 µM [1] [%] | Ki [2] [µM] | other results |
| --- | --- | --- | --- |
| CN1C(=O)C=C(c2cccc(C(F)(F)F)c2)C1=O | 40 | 11 |  |
| CN1C(=O)C=C(c2cccc(F)c2)C1=O | 40 | 5.73 |  |
| CN1C(=O)C=C(c2cccc(Cl)c2)C1=O | 40 | 6.66 | Activity (Papio hamadryas [3]): Active; residual activity (Papio hamadryas [4]): 52%; residual activity (Papio hamadryas [5]): 80%; residual activity (Papio hamadryas [6]): 84%; residual activity (Papio hamadryas [7]): 68%; residual activity (Papio hamadryas [8]): 66% |
| CN1C(=O)C=C(c2cccc(Br)c2)C1=O | 40 | 6.99 |  |
| CN1C(=O)C=C(c2ccccc2)C1=O | 2.8 | 3.49 | degraded at 6 h, 100 µM [9]: 13%; degraded at 6 h, 100 µM [10]: 73.8%; Activity (Papio hamadryas [11]): inactive; degraded at 0.5 h, 10 µM [12]: 1%; Activity [13]: Stable; degraded at 6 h, 100 µM [14]: 31.4%; Activity [15]: Stable |
| Cc1cccc(C2=CC(=O)N(C)C2=O)c1 | 40 | 8.6 |  |
| COc1cccc(C2=CC(=O)N(C)C2=O)c1 | 40 | 8.56 |  |
| CCN1C(=O)C=CC1=O [N-ETHYLMALEIMIDE] |  |  | Time [16]: 8 h |
